Assay outcomes from PubChem BioAssay.
In the library only some 1.6% were active in any assay of this set; here they are far more common.
LEDGF integ inh: blocks HIV-1 LEDGF/p75-dependent DNA integration; TR-FRET IN-LEDGF/p75 DNA integration, Eu/Cy5; inhibition, % at 3.7 µM; 0.64% of 370,000 active; AID 743269;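 active = inhibition above the screen-wide mean plus 3 SD, cut at about 13% in these data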;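 also: signal is the Cy5 over europium emission ratio at 671 and 618 nm; 0% = plate median of compound wells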
MBD2 DNA inh: blocks human MBD2 binding to methylated DNA | Q9UBB5 | TR-FRET, MBD2 binding to methylated oligonucleotide | inhibition, % at 4.4 µM | 0.31% of 370,000 active; in the data active = inhibition above about 13%
TDP2 absorb: TDP2 (human) inhibition, absorbance primary screen | 0.34% of 370,000 active | AID 720702 | recombinant TDP2, T5PNP hydrolysis, p-nitrophenol absorbance 415 nm | inhibition, % at 12.8 µM | O95551;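 active = inhibition above the mean of all tested compounds plus 3 SD, set per campaign, cut at about 25% in these data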;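 also: 0% = DMSO with enzyme and 100% = buffer with substrate but no TDP2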
Target sequence (O95551 whole entry, looked up): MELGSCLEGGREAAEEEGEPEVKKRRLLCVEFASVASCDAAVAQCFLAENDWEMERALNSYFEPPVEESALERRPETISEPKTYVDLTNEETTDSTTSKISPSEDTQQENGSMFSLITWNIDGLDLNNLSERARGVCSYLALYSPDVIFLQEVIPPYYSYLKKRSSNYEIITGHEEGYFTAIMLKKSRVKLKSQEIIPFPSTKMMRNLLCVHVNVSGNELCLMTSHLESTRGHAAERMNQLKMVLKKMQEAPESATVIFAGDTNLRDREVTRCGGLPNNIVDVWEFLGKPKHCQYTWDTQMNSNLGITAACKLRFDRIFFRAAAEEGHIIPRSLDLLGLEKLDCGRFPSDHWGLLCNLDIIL
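Assay system: recombinant human TDP2 / Reagent: T5PNP substrate at 5 mM, a TopII-DNA adduct mimic / Measured by: epi absorbance from released p-nitrophenol / Evaluation: % inhibition relative to enzyme-containing and enzyme-free wells / Control set: enzyme-free and DMSO wells / Replicates: each compound tested once, singlicate / Schedule: enzyme reaction with compound for 2 h at 37 °C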
UHRF1 binding: human UHRF1 methylated DNA binding inhibitors; Q96T88; inhibition, % at 4.4 µM; 0.75% of 370,000 active; UHRF1 binding to methylated oligo, TR-FRET;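 also: UHRF1 SRA domain binding a hemimethylated CpG hairpin DNA probe; 0% = median of test compound wells and 100% = reference inhibitor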
UHRF1 DNA bind: UHRF1 methyl-oligo binding inhibition as MBD2 counter-screen; shares compounds with MBD2 DNA inh; inhibition, % at 4.4 µM; UHRF1 binding to methylated oligonucleotide, TR-FRET; 25% of 1,000 active;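 also: UHRF1 SRA domain binding a labeled hemimethylated CpG hairpin DNA; 0% = vehicle only and 100% = reference inhibitor with vehicle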
MBD2 confirm: confirmation of human MBD2-DBD methylated oligonucleotide binding inhibitors; AID 720531; shares compounds with MBD2 DNA inh; TR-FRET MBD2-DBD binding to methylated oligonucleotide; 26% of 1,000 active; inhibition, % at 4.4 µM; in the data active = inhibition above about 14%
TDP2 confirm: human TDP2 inhibition, confirmation; shares compounds with TDP2 absorb; recombinant human TDP2, absorbance read-out; inhibition, % at 12.8 µM; 22% of 1,100 active; in the data active = inhibition above about 25%;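 also: 0% = vehicle with enzyme and 100% = no enzyme buffer only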
* hit, by the source's call. Rule as the data show it, unless noted: active = inhibition above about 21%; inactive = the rest.

For COc1ccc(Oc2c(Cl)cnn(-c3ccc(C(C)C)c(C)c3)c2=O)cc1 the results were LEDGF integ inh -3, MBD2 DNA inh 1, TDP2 absorb -4 and UHRF1 binding 3.
CN(C)c1ccc(C=c2c3ccccc3n3c2cc(-c2ccccc2)[n+]3C)cc1 was read as LEDGF integ inh 12, MBD2 DNA inh 22*, TDP2 absorb 30*, UHRF1 binding 41*, UHRF1 DNA bind 64*, MBD2 confirm 56* and TDP2 confirm 10.
For CCn1nc(C(=O)NNC(=O)c2ccccc2)c2ccccc2c1=O the results were LEDGF integ inh 12, MBD2 DNA inh 24*, TDP2 absorb -16, UHRF1 binding -1, UHRF1 DNA bind 6 and MBD2 confirm 4.
c1ccc(-c2csc(Nc3cccnc3)n2)nc1 was read as LEDGF integ inh -3, MBD2 DNA inh 27*, TDP2 absorb 7, UHRF1 binding -3, UHRF1 DNA bind 0 and MBD2 confirm 2.
For O=[N+]([O-])c1ccc(S(=O)(=O)NCC2COc3ccccc3O2)cc1 (configuration not stated) the results were LEDGF integ inh 7, MBD2 DNA inh -6, TDP2 absorb 25*, UHRF1 binding 3 and TDP2 confirm -1.
For CC(=O)c1cc(-c2ccccc2)n(CC(=O)NCc2ccc(Cl)cc2)c1C the results were LEDGF integ inh -1, MBD2 DNA inh 2, TDP2 absorb 6 and UHRF1 binding -3.
Screening CC[C@@]1(C(=O)OC)N[C@H](CN(C)C(=O)Nc2ccc(C)cc2)[C@@H]2C(=O)N(C)C(=O)[C@@H]21 returned LEDGF integ inh 4, MBD2 DNA inh -4, TDP2 absorb -4 and UHRF1 binding 0.
Cc1cccc(Cn2cc(COC(=O)NCC(C)C)nn2)c1 was read as LEDGF integ inh -2, MBD2 DNA inh 2, TDP2 absorb 6 and UHRF1 binding -1.
Screening CCN(CC)CCCNc1nc2cc(OC)c(OC)cc2c2nc(-c3cccnc3)nn12 returned LEDGF integ inh 0, MBD2 DNA inh 69*, TDP2 absorb 4, UHRF1 binding 68*, UHRF1 DNA bind 81* and MBD2 confirm 78*.
For O=C(CSc1nnc(Cc2cccs2)n1-c1ccc(Cl)cc1)Nc1ccc(OCc2ccccc2)cc1 the results were LEDGF integ inh -2, MBD2 DNA inh 3, TDP2 absorb 1 and UHRF1 binding 0.
Screening CC[N+](CC)(CC)CCCCOc1ccc2c(c1)C(=O)c1cc(OCCCC[N+](CC)(CC)CC)ccc1-2 returned LEDGF integ inh 1, MBD2 DNA inh 21*, TDP2 absorb 7, UHRF1 binding 31*, UHRF1 DNA bind 49* and MBD2 confirm 32*.
`CC1=NNC(=O)C1CCC(=O)N/N=C/c1ccccc1` (configuration not stated) gave LEDGF integ inh -5, MBD2 DNA inh 27*, TDP2 absorb -7, UHRF1 binding -1, UHRF1 DNA bind 7 and MBD2 confirm 2.
`Cc1ccc(/C=N\NC(=O)CN2CCN(S(=O)(=O)c3ccc(Br)cc3)CC2)s1` gave LEDGF integ inh -3, MBD2 DNA inh 1, TDP2 absorb -9 and UHRF1 binding 2.
Screening COc1ccc(-c2cc(-c3ccccc3)c(C#N)c(=S)[nH]2)cc1 returned LEDGF integ inh -5, MBD2 DNA inh 21*, TDP2 absorb -1, UHRF1 binding 2, UHRF1 DNA bind 7 and MBD2 confirm 4.
`Cc1cccc(NC(=S)NN2CCOCC2)c1C` gave LEDGF integ inh 1, MBD2 DNA inh 1, TDP2 absorb -11 and UHRF1 binding 2.
Screening Cc1ccc([C@@H]2C[C@H]3[C@@H](CN2S(=O)(=O)c2ccc(C)cc2)C(=O)C[C@@H](c2ccccc2F)N3S(=O)(=O)c2ccc(C)cc2)cc1 returned LEDGF integ inh 5, MBD2 DNA inh 15*, TDP2 absorb -5, UHRF1 binding 27*, UHRF1 DNA bind 3 and MBD2 confirm 3.
